This is an account of results in BindingDB's records for doi:10.1021/np070447m (2008).

The target in test [1] is Casein kinase II subunit alpha (Homo sapiens, UniProt P68400). Description: Inhibition of recombinant CK2alpha1. The method in brief: (§1)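 Purified recombinant kinase, 50 µL reaction. 1 µM [γ-33P]-ATP with substrate; compound added in 10% DMSO. Tested over several concentrations; IC50 in g/mL.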
Test [2] has as its target Insulin-like growth factor 1 receptor (Homo sapiens, UniProt P08069). Put plainly: Inhibition of recombinant IGF1R. The method in brief:
as §1

Test [3] has as its target T1, Receptor-type tyrosine-protein kinase FLT3 (Homo sapiens, UniProt P36888).
T1 sequence (P36888 whole entry): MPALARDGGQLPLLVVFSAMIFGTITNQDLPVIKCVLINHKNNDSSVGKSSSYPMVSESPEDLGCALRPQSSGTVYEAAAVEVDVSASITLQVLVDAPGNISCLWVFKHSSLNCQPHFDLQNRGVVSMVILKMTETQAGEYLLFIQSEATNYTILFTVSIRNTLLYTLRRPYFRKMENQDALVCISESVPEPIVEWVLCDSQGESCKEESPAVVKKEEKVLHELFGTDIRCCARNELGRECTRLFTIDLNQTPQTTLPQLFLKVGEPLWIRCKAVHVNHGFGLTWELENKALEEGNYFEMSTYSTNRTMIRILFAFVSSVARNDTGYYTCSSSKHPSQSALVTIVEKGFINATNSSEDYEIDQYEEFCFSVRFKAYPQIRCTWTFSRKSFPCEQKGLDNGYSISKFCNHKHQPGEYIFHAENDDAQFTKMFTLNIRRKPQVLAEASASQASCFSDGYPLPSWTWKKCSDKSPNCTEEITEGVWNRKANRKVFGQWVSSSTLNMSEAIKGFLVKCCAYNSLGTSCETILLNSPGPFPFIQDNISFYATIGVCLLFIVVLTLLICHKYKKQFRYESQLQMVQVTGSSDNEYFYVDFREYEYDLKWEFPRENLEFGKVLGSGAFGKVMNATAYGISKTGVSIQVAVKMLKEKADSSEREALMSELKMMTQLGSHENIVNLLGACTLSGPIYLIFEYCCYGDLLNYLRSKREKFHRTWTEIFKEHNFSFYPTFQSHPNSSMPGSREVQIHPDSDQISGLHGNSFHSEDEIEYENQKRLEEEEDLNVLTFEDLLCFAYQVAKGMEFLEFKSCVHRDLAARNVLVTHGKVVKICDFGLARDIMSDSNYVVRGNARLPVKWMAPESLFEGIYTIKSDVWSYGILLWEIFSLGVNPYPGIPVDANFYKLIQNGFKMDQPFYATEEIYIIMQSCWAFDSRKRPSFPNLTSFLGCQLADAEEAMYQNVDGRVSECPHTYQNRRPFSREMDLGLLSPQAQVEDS
Put plainly: Inhibition of recombinant FLT3. The method in brief:
as §1

Test [4] addresses T2, NUAK family SNF1-like kinase 1 (Homo sapiens, UniProt O60285).
T2 sequence (O60285 whole entry): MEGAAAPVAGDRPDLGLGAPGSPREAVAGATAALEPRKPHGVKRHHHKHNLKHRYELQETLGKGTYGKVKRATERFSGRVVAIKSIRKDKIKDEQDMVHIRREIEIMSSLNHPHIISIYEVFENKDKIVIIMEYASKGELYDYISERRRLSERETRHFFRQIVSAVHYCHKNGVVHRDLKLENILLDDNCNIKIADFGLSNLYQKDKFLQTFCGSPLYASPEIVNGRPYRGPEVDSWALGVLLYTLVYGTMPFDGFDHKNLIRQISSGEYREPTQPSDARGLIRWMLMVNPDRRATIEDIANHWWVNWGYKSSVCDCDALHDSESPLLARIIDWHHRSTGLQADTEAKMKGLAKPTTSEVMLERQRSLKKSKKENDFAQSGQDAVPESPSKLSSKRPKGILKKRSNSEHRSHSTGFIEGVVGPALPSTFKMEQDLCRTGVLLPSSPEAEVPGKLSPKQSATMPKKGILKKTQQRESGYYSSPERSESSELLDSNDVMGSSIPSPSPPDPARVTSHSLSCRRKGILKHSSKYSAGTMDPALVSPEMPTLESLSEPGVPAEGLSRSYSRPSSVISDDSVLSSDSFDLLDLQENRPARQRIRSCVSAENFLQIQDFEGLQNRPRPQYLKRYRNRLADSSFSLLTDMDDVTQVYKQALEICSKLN
Description: Inhibition of recombinant ARK5.

In test [5] the target is T3, Serine/threonine-protein kinase PLK4 (Homo sapiens, UniProt O00444).
T3 sequence (O00444 whole entry): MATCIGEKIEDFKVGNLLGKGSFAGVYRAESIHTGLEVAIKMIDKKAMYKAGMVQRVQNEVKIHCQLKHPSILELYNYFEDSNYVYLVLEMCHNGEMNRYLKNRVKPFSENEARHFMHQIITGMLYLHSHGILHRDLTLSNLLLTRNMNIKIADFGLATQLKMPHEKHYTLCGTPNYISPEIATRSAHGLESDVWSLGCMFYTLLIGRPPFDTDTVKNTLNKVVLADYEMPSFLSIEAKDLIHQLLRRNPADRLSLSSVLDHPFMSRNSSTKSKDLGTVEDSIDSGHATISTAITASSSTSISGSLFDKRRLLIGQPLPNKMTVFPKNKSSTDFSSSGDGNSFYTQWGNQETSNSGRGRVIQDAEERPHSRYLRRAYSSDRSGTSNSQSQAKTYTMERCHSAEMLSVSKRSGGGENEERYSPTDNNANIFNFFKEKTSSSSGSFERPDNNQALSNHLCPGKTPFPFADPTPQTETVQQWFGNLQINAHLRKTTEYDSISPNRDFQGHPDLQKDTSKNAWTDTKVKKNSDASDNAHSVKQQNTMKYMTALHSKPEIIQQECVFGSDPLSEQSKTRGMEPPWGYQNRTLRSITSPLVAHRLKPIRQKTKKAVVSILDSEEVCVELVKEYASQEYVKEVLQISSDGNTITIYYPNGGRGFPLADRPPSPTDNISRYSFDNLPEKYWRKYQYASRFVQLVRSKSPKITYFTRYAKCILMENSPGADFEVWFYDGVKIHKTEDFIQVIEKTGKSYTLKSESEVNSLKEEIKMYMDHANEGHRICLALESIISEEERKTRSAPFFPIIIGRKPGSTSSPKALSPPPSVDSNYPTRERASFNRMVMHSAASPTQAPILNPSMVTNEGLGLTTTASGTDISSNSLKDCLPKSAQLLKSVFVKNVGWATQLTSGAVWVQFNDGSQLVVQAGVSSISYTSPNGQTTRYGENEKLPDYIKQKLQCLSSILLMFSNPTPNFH
Put plainly: Inhibition of recombinant SAK.

The target of test [6] is Vascular endothelial growth factor receptor 3 (Homo sapiens, UniProt P35916). Put plainly: Inhibition of recombinant VEGFR3. Summed up:
as §1

Test [7] concerns the target Vascular endothelial growth factor receptor 2 (Homo sapiens, UniProt P35968). Description: Inhibition of recombinant VEGFR2. Summed up: as §1
Test [8] concerns the target Mitogen-activated protein kinase kinase kinase 8 (Homo sapiens, UniProt P41279). Put plainly: Inhibition of recombinant COT.
For test [9], the target named is Focal adhesion kinase 1 (Homo sapiens, UniProt Q05397). Put plainly: Inhibition of recombinant FAK.
The target of test [10] is Receptor tyrosine-protein kinase erbB-2 (Homo sapiens, UniProt P04626). Description: Inhibition of recombinant ERBB2.
Test [11] concerns the target T4, Ephrin type-B receptor 4 (Homo sapiens, UniProt P54760).
T4 sequence (P54760 whole entry): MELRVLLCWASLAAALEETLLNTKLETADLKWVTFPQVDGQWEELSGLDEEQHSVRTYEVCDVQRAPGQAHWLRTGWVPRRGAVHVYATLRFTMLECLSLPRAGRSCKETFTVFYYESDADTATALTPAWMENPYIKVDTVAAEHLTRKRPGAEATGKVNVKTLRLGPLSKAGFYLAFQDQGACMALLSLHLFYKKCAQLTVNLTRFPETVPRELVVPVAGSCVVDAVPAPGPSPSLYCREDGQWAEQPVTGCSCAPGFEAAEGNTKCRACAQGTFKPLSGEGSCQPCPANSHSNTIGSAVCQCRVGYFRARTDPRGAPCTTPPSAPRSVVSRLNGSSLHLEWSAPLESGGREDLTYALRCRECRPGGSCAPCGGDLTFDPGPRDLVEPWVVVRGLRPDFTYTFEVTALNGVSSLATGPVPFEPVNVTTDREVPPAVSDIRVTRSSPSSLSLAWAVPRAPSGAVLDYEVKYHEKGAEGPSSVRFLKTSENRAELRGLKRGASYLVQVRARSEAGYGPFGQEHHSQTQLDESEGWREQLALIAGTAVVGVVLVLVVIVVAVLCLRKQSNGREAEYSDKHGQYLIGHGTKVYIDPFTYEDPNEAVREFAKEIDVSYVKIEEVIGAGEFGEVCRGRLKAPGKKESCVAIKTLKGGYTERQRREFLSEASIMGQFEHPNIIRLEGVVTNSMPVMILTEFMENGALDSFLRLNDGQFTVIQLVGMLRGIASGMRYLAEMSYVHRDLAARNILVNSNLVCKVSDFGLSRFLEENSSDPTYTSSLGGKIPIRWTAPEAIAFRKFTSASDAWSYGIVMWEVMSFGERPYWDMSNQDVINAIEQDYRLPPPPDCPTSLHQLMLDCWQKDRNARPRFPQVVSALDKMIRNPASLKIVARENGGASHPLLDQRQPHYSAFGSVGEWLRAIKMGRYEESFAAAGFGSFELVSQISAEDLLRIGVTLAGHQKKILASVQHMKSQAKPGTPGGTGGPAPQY
Description: Inhibition of recombinant EPHB4. Summed up: as §1

The target of test [12] is Cyclin-dependent kinase 2 (Homo sapiens, UniProt P24941). Description: Inhibition of recombinant CDK2/CycA. Summed up: as §1
In test [13] the target is Platelet-derived growth factor receptor beta (Homo sapiens, UniProt P09619). Description: Inhibition of recombinant PDGFRbeta.
In test [14] the target is Serine/threonine-protein kinase PLK1 (Homo sapiens, UniProt P53350). Description: Inhibition of recombinant PLK1.
For test [15], the target named is Cyclin-dependent kinase 4/G1/S-specific cyclin-D1 (Homo sapiens, UniProt P11802). Put plainly: Inhibition of recombinant CDK4/CycD1.
Test [16] concerns the target RAC-alpha serine/threonine-protein kinase (Homo sapiens, UniProt P31749). Description: Inhibition of recombinant AKT1. The method in brief: as §1
For test [17], the target named is Angiopoietin-1 receptor (Homo sapiens, UniProt Q02763). Description: Inhibition of recombinant TIE2.
Test [18] has as its target Aurora kinase B (Homo sapiens, UniProt Q96GD4). Description: Inhibition of recombinant Aurora B. The method in brief: as §1
Test [19] addresses T5, Aurora kinase A (Homo sapiens, UniProt O14965).
T5 sequence (O14965 whole entry): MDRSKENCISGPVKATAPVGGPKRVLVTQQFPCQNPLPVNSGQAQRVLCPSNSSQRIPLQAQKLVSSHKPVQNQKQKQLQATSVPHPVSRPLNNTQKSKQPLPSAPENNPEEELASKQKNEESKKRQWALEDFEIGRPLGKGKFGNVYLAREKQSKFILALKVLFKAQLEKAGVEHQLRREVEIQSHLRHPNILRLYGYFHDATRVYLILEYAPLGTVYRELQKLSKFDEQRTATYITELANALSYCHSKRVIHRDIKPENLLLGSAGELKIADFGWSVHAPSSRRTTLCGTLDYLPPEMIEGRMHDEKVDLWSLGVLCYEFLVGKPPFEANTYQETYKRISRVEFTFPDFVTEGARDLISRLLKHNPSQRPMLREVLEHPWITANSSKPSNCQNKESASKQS
Description: Inhibition of recombinant Aurora A. The method in brief: as §1

Test [20] addresses Serine/threonine-protein kinase B-raf (Homo sapiens, UniProt P15056, V600E). Description: Inhibition of recombinant B-RAF-V600E mutant. The method in brief: as §1

Structures are written as SMILES. A value given as a limit tells only on which side of the number the result lay.

Chain of Casein kinase II subunit alpha (P68400 whole entry): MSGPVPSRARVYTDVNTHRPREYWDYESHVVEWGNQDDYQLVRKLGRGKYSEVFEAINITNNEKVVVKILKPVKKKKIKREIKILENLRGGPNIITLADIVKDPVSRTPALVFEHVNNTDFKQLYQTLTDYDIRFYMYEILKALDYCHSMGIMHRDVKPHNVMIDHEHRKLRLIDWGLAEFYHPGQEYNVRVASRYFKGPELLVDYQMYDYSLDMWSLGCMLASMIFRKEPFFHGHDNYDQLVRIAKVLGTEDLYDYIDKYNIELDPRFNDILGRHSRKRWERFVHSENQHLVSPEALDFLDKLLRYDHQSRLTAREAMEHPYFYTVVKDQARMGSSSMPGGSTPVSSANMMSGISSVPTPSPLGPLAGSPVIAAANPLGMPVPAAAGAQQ
Chain of Serine/threonine-protein kinase PLK1 (P53350 whole entry): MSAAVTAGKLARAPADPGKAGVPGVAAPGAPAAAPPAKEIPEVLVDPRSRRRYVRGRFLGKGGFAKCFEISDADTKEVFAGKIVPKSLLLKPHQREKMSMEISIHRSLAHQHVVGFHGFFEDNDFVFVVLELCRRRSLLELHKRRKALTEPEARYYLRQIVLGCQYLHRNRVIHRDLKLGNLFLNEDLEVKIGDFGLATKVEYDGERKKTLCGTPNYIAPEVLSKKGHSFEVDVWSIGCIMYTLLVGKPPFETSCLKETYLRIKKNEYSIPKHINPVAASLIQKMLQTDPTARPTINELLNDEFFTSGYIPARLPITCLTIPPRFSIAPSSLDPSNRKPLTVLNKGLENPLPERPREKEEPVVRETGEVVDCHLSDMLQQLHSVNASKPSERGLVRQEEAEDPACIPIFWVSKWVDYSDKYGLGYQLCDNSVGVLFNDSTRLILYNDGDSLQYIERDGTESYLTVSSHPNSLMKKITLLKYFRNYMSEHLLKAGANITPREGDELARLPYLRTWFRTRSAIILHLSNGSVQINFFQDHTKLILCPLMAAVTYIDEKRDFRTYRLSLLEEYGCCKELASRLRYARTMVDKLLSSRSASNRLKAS
Chain of RAC-alpha serine/threonine-protein kinase (P31749 whole entry): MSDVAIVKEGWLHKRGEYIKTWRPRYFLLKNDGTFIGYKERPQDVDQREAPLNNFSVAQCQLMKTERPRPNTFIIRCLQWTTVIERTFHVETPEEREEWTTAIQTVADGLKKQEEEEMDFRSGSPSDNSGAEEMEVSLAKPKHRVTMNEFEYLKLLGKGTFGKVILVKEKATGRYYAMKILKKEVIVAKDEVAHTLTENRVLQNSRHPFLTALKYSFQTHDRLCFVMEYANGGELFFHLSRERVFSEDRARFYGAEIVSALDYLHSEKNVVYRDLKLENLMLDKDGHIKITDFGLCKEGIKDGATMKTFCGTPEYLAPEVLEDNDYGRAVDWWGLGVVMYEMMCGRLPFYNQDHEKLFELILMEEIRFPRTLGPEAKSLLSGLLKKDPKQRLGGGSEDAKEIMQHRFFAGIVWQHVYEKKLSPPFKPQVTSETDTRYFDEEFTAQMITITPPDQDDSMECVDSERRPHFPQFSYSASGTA
Chain of Receptor tyrosine-protein kinase erbB-2 (P04626 whole entry): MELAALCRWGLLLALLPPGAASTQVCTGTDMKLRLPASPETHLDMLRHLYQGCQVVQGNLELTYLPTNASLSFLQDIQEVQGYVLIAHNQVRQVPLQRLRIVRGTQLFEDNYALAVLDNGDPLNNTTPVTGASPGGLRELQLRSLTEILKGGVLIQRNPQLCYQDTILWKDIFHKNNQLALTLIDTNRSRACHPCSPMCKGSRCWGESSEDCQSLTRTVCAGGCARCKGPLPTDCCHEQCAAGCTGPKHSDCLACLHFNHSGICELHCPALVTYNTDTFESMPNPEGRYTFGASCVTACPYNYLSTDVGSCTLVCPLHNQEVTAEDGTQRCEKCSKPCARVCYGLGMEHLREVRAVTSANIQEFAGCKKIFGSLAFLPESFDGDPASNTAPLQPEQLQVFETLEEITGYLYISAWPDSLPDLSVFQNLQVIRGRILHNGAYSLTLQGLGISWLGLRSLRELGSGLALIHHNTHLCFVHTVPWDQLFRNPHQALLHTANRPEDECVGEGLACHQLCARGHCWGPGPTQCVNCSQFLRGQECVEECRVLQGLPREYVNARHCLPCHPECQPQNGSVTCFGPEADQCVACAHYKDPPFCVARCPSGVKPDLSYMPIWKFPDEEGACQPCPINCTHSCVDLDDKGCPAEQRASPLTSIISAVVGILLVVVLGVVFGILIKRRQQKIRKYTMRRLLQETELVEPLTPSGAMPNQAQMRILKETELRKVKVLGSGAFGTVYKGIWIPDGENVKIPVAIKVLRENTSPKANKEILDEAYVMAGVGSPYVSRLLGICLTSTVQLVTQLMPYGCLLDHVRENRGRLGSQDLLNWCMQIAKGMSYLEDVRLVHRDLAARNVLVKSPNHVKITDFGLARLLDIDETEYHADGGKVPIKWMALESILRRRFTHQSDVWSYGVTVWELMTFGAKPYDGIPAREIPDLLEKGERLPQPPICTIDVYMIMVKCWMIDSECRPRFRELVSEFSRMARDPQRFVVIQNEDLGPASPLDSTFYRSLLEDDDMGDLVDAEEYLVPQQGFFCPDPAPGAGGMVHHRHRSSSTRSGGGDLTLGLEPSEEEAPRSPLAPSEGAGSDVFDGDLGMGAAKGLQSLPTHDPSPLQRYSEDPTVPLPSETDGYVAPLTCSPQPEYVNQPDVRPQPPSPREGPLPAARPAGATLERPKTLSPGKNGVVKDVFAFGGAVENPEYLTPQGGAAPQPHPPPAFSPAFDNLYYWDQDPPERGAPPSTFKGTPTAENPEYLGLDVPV
Chain of Aurora kinase B (Q96GD4 whole entry): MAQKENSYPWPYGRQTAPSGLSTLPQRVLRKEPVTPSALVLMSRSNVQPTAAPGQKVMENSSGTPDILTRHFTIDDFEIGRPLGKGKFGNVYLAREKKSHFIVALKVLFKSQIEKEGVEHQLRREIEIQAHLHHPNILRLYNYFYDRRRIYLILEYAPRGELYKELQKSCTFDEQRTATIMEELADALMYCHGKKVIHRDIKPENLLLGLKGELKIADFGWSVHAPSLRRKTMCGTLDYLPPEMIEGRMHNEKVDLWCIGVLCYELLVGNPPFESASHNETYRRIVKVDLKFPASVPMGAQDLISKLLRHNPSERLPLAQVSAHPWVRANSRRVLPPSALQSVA
Chain of Platelet-derived growth factor receptor beta (P09619 whole entry): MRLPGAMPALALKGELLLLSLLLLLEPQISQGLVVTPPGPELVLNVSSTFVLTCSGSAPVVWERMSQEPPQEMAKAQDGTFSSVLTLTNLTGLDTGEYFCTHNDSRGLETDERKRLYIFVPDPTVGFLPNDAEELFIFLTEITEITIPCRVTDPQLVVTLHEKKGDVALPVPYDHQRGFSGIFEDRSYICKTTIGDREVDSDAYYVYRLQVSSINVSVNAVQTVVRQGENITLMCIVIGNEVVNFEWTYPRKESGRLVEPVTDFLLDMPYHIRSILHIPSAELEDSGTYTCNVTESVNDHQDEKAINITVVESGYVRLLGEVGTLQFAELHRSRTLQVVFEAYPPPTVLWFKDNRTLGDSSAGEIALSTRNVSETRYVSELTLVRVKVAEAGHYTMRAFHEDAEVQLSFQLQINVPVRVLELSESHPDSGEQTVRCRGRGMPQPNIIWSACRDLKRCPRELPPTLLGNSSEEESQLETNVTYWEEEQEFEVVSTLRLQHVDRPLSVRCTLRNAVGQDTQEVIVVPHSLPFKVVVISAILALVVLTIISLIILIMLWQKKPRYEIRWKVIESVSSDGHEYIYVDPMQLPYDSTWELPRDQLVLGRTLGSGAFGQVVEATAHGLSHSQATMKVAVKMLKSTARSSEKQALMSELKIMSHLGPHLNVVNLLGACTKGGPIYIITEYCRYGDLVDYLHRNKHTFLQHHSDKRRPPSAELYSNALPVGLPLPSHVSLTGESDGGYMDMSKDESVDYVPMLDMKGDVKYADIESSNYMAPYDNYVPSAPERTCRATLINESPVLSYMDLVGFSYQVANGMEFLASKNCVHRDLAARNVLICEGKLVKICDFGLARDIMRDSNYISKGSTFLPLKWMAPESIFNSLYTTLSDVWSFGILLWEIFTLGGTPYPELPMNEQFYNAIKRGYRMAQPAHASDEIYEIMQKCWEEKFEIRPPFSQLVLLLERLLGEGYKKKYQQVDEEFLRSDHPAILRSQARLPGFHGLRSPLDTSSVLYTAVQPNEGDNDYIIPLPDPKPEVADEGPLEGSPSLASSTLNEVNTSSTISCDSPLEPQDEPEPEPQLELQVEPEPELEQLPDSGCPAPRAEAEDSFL
Chain of Mitogen-activated protein kinase kinase kinase 8 (P41279 whole entry): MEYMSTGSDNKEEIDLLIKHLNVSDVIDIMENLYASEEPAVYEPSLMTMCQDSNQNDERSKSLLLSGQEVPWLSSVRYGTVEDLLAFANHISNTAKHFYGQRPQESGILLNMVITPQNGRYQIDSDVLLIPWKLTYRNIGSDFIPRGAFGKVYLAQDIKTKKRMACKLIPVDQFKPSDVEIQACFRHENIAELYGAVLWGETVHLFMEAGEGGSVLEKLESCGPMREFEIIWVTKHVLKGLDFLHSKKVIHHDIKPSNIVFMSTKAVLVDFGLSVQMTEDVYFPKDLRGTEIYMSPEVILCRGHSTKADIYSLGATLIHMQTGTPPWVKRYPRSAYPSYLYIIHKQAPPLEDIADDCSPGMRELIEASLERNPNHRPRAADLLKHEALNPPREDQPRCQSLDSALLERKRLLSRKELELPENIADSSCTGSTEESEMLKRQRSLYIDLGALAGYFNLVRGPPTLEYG

One may read the IC50 as the concentration that inhibits the measured activity by half. With `COc1cc(O)c2c(=O)oc3cc(O)cc(C)c3c2c1`, in [1], the IC50 was above 36.7 µM.

With `COc1cc(O)c2c(=O)oc3c(O)c(O)cc(C)c3c2c1`, the IC50 is 3.15 µM in test [2]; above 34.6 µM in test [1]; 1.83 µM in [3]; 1.21 µM in test [4]; 2.87 µM in test [5]; 1.35 µM in test [6]. The half-maximal inhibitory concentration (IC50) in [7] was found to be 2.22 µM.

With `COc1cc(O)c(C(=O)O)c(C2=C(C)C[C@@H](O)C2=O)c1` [Alternarienonic Acid], the IC50 in test [8], in [9], in test [10], in test [11], in [1] and in test [12] was above 35.9 µM in each case. Further, the IC50 in test [13], in test [14], in [15], in test [16] and in test [17] was above 35.9 µM throughout.

For the molecule `Cc1cc(O)cc2oc(=O)c3c(O)cc(OS(=O)(=O)O)cc3c12` [Alternariol 5-O-Sulfate], the IC50 in test [12] was 2.48 µM; in test [18], 0.65 µM; in [3] it was 0.975 µM; in test [19], 1.15 µM; in test [16], above 29.5 µM; in [20], 2.18 µM. Further, the IC50 was 2.21 µM in test [4], 1.12 µM in test [5] and 2.06 µM in test [7].

With `O=C1C[C@H](O)[C@@H]2c3c(ccc(O)c31)-c1ccc(O)c3c1[C@@]2(O)CCC3=O` [Altertoxin I], the IC50 in test [10] was above 28.3 µM; in [1] it was above 28.3 µM; in [12], above 28.3 µM; in test [18] it was 2.78 µM; in test [3], 1.87 µM; in test [14], above 28.3 µM. In test [16], the IC50 is above 28.3 µM.

Consider `Cc1cc(O)cc2oc(=O)c3c(O)cc(O)cc3c12` [CHEBI:64983], for which the IC50 in test [11] was above 38.7 µM; in test [13], 3.44 µM; in test [19] it was 2.82 µM; in test [16], above 38.7 µM; in [4], 3.67 µM.

For `Cc1cc(O)c(O)cc1-c1cc(O)cc(O)c1C(=O)O` [Desmethylaltenusin], the concentration for half-maximal inhibition (IC50) in test [10], in [1], in [12], in test [14] and in test [16] was above 36.2 µM in each case.
